ChEMBL document CHEMBL1240314, “Small-molecule inhibitor of p53 binding to mitochondria protects mice from gamma radiation” (2006)
The source made the active and inactive calls. The calls are words filed in the database; no cut-off is given here.

How the values were obtained:
[1] = target: Cellular tumor antigen p53 (Homo sapiens) (UniProt P04637); test: Inhibition of p53-mediated transactivation in human MCF7 cells in presence of 0.5 ug/ml of doxorubicin after 24 hrs by beta-galactosidase reporter gene assay; format: cell-based
Cellular tumor antigen p53 (Homo sapiens), sequence (P04637 whole entry, looked up): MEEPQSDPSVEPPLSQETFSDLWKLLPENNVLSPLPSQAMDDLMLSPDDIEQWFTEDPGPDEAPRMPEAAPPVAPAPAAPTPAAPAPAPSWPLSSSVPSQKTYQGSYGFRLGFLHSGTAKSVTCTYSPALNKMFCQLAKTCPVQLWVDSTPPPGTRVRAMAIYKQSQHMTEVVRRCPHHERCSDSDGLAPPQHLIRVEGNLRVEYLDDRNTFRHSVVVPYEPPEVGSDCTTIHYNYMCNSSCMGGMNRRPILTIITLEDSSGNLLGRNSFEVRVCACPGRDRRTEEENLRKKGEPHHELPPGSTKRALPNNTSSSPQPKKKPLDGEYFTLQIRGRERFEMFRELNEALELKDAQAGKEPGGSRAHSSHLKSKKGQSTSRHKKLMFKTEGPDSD
Outline: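 MCF7 cells with a p53-responsive lacZ reporter treated with Dox 0.5 mg ml–1 (so in the source) plus a range of compound concentrations; β-galactosidase measured colorimetrically in cell extracts after 24 h; means ± s.d., n = 3.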

[2] = target: Cellular tumor antigen p53 (Homo sapiens) (UniProt P04637); test: Inhibition of p53-dependent transactivation of p21 in gamma-stimulated human ConA cells; format: cell-based
Outline: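 ConA cells given 10 µM test agent and 10 Gy gamma irradiation. Protein extracts taken 6 h post-irradiation and p21 detected by immunoblotting.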

[3] = target: Cellular tumor antigen p53 (Homo sapiens) (UniProt P04637); test: Inhibition of p53-mediated transactivation in human MCF7 cells in presence of 50 ug/ml of 5-fluorouracil after 24 hrs by beta-galactosidase reporter gene assay; format: cell-based
Outline: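 MCF7 cells carrying a lacZ reporter under a p53-responsive promoter, treated with 5-FU 50 µg ml–1 across a range of test-agent concentrations. β-galactosidase measured colorimetrically in cell extracts after 24 h drug incubation. Means ± s.d., n = 3.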

NCI-H1299 [4] = test: Antiapoptotic activity against staurosporine-induced cell death in human H1299 cells assessed as caspase 7 activity at 10 uM after 24 hrs; format: functional, cell-based
NCI-H1299 [5] = test: Antiapoptotic activity against staurosporine-induced cell death in human H1299 cells assessed as caspase 3 activity at 10 uM after 24 hrs; format: functional, cell-based
HeLa [6] = test: Antiapoptotic activity against staurosporine-induced cell death in human HeLa cells assessed as caspase 3 activity at 10 uM after 24 hrs; format: functional, cell-based
HeLa [7] = test: Antiapoptotic activity against staurosporine-induced cell death in human HeLa cells assessed as caspase 7 activity at 10 uM after 24 hrs; format: functional, cell-based

SMILES: COc1cccc2c1C(=O)c1c(O)c3c(c(O)c1C2=O)C[C@@](O)(C(=O)CO)C[C@@H]3O[C@H]1C[C@H](N)[C@H](O)[C@H](C)O1
- inhibition [1]: inactive

SMILES: Cc1ccc(C(=O)Cn2c3c(sc2=N)CCCC3)cc1
- inhibition [2]: Active

SMILES: O=c1[nH]cc(F)c(=O)[nH]1
- inhibition [3]: inactive

SMILES: CN[C@@H]1C[C@H]2O[C@@](C)([C@@H]1OC)n1c3ccccc3c3c4c(c5c6ccccc6n2c5c31)C(=O)NC4
- Activity (NCI-H1299 [4]): inactive
- Activity (NCI-H1299 [5]): inactive
- Activity (HeLa [6]): inactive
- Activity (HeLa [7]): inactive
